# Source: ChEMBL document CHEMBL1828606, “Anticancer and radio-sensitizing evaluation of some new thiazolopyrane and thiazolopyranopyrimidine derivatives bearing a sulfonamide moiety” (Eur J Med Chem, 2011)
# What was measured:
# MCF7 [1] = experiment: Anticancer activity against human MCF7 cells assessed as viable cells at 10 uM after 48 hrs by SRB assay relative to control; type: functional
# Summary of the method: (§1)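 MCF7 human breast tumor cells seeded at 10⁴ cells/well and left 24 h to attach. Compounds dissolved in DMSO, added in replicate wells per concentration, 48 h at 37 °C under 5% CO₂. Cells fixed and stained 30 min with 0.4% (wt/vol) SRB in 1% acetic acid. Washed four times with 1% acetic acid, dye recovered in Tris-EDTA, read on an ELISA reader.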
# MCF7 [2] = experiment: Anticancer activity against human MCF7 cells assessed as viable cells after 48 hrs by SRB assay; type: functional, cell-based; conditions: MCF7, 48 h; summary of the method: as §1
# MCF7 [3] = experiment: Anticancer activity against human MCF7 cells assessed as viable cells at 100 uM after 48 hrs by SRB assay relative to control; type: functional; summary of the method: as §1
# MCF7 [4] = experiment: Anticancer activity against human MCF7 cells assessed as viable cells at 50 uM after 48 hrs by SRB assay relative to control; type: functional; summary of the method: as §1
# MCF7 [5] = experiment: Anticancer activity against human MCF7 cells assessed as viable cells at 25 uM after 48 hrs by SRB assay relative to control; type: functional; summary of the method: as §1
# MCF7 [6] = experiment: Anticancer activity against 8 Gy gamma-irradiated human MCF7 cells assessed as viable cells after 48 hrs at 10 uM by SRB assay relative to control; type: functional; summary of the method: as §1
# MCF7 [7] = experiment: Anticancer activity against 8 Gy gamma-irradiated human MCF7 cells assessed as viable cells after 48 hrs at 25 uM by SRB assay relative to control; type: functional; summary of the method: as §1
# MCF7 [8] = experiment: Anticancer activity against 8 Gy gamma-irradiated human MCF7 cells assessed as viable cells after 48 hrs at 100 uM by SRB assay relative to control; type: functional; summary of the method: as §1
# MCF7 [9] = experiment: Anticancer activity against 8 Gy gamma-irradiated human MCF7 cells assessed as viable cells after 48 hrs by SRB assay; type: functional, cell-based; conditions: MCF7, light or radiation study; summary of the method: as §1
# MCF7 [10] = experiment: Anticancer activity against 8 Gy gamma-irradiated human MCF7 cells assessed as viable cells after 48 hrs at 50 uM by SRB assay relative to control; type: functional; summary of the method: as §1
SMILES,fold change (FC) (MCF7 [1]),IC50 (MCF7 [2]) [µM],fold change (FC) (MCF7 [3]),fold change (FC) (MCF7 [4]),fold change (FC) (MCF7 [5]),fold change (FC) (MCF7 [6]),fold change (FC) (MCF7 [7]),fold change (FC) (MCF7 [8]),IC50 (MCF7 [9]) [µM],fold change (FC) (MCF7 [10])
Cc1ccc(S(=O)(=O)NC2=C(C#N)C(c3ccc(Cl)cc3)c3sc(Nc4ccc(S(N)(=O)=O)cc4)nc3O2)cc1 (stereo not given),0.92,71.7,0.6,0.2,0.52,–,–,–,–,–
CC(=O)NC1=C(C#N)C(c2ccc(Cl)cc2)c2sc(Nc3ccc(S(N)(=O)=O)cc3)nc2O1 (stereo not given),0.801,41.9,0.252,0.183,0.447,–,–,–,–,–
CC(=O)N(C(C)=O)C1=C(C#N)C(c2ccc(Cl)cc2)c2sc(Nc3ccc(S(N)(=O)=O)cc3)nc2O1 (stereo not given),0.913,74.3,0.617,0.234,0.511,–,–,–,–,–
N#CC1=C(/N=C/c2ccccc2)Oc2nc(Nc3ccc(S(N)(=O)=O)cc3)sc2C1c1ccc(Cl)cc1 (stereo not given),0.93,45.2,0.324,0.295,0.206,–,–,–,–,–
Nc1nc(=O)[nH]c2c1C(c1ccc(Cl)cc1)c1sc(Nc3ccc(S(N)(=O)=O)cc3)nc1O2 (stereo not given),0.9,84.1,0.654,0.265,0.56,–,–,–,–,–
NS(=O)(=O)c1ccc(Nc2nc3c(s2)C(c2ccc(Cl)cc2)c2c(nc[nH]c2=O)O3)cc1 (stereo not given),0.794,41.6,0.175,0.204,0.515,0.65,0.371,0.04,28.4,0.06
NC(=O)C1=C(N)Oc2nc(Nc3ccc(S(N)(=O)=O)cc3)sc2C1c1ccc(Cl)cc1 (stereo not given),0.815,41.8,0.21,0.169,0.499,–,–,–,–,–
Nc1nc(=S)[nH]c2c1C(c1ccc(Cl)cc1)c1sc(Nc3ccc(S(N)(=O)=O)cc3)nc1O2 (stereo not given),0.814,52.8,0.325,0.241,0.639,–,–,–,–,–
Nc1ncnc2c1C(c1ccc(Cl)cc1)c1sc(Nc3ccc(S(N)(=O)=O)cc3)nc1O2 (stereo not given),0.62,35.8,0.207,0.186,0.454,0.504,0.341,0.086,23.7,0.064
N#CC1=C(/N=C/c2ccc(Cl)cc2)Oc2nc(Nc3ccc(S(N)(=O)=O)cc3)sc2C1c1ccc(Cl)cc1 (stereo not given),0.634,34.6,0.304,0.257,0.24,0.462,0.124,0.182,17,0.143
N#CC1=C(NC(=O)CCl)Oc2nc(Nc3ccc(S(N)(=O)=O)cc3)sc2C1c1ccc(Cl)cc1 (stereo not given),0.702,43.8,0.252,0.25,0.531,–,–,–,–,–
N#CC1=C(NC(N)=O)Oc2nc(Nc3ccc(S(N)(=O)=O)cc3)sc2C1c1ccc(Cl)cc1 (stereo not given),0.701,49.8,0.228,0.309,0.717,–,–,–,–,–
N#CC1=C(NS(=O)(=O)c2ccccc2)Oc2nc(Nc3ccc(S(N)(=O)=O)cc3)sc2C1c1ccc(Cl)cc1 (stereo not given),0.697,47.5,0.361,0.239,0.492,–,–,–,–,–
N#CC1=C(N)Oc2nc(Nc3ccc(S(N)(=O)=O)cc3)sc2C1c1ccc(Cl)cc1 (stereo not given),0.848,39.4,0.214,0.168,0.36,0.706,0.203,0.097,26.2,0.062
